PubChem BioAssay
Activity calls are given as the source filed them.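 How the source made its calls, unless noted: active means inhibition at or above 50% at 10 µM; inactive means inhibition below 50%.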

Legend:
[1] = inhibitors of TNFa-induced NFkB p65 translocation, primary screen, imaging, HUVEC, MLSMR starter and 10KST1 sets (AID 438;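 active means inhibition above 20% together with a positive visual image hit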;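 further: compound added about 3h40 before a 20 min TNFalpha stimulation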;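 on inhibition: signal is the nuclear over cytoplasmic p65 intensity ratio per well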); conditions: HUVEC TNFa-induced p65 nuclear translocation; cell count: measured here: nuclei count (cytotoxicity indicator), at 2.08 µM; inhibition: at 2 µM, stronger effect = higher value, 0% TNFa-plus-vehicle, 100% no-TNFa wells
[2] = inhibitors of mutant huntingtin aggregation, primary screen, imaging, exon1htt(103Q)mCFP cells, high-content imaging (AID 483;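 active means visual image review flags a hit and inhibition of aggregation exceeds 20%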;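 further: compound exposure lasted 3 days before fixation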;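 on nuclei count: percent of the per-plate median nuclei count of sample wells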); conditions: exon1htt(103Q)mCFP cell line, aggregate imaging, at 2 µM; inhibition of aggregation: stronger effect = higher value; nuclei count: measured here: cell count, toxicity
[3] = inhibitors of E-selectin induction by TNFa, primary screen, imaging, HUVEC, immunofluorescence, MLSMR starter and 10KST1 sets (AID 487;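 active means visually confirmed hit in the image check and inhibition above 20%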;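 on inhibition: signal is fraction of cell area covered by stained E-selectin grains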;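 on nuclei count: 100% = median nuclei count of all wells on the same plate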); conditions: HUVEC TNFalpha-induced E-selectin immunofluorescence imaging, at 2 µM; inhibition: stronger effect = higher value; nuclei count: measured here: cell number, toxicity
[4] = target: Voltage-gated potassium channel subunit beta-2 (Rattus norvegicus) (UniProt P62483); experiment: KvBeta enzyme negative modulators, primary screen, biochemical, NADPH fluorescence (AID 622;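 active means fluorescence slope higher than the sample average by over 3 SD, cut at about -0.22 in these data, passing the limit was not always enough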;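 further: slope of raw intensity against log time taken from 70 to 1610 s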); conditions: recombinant KvBeta, 4-cyanobenzaldehyde reduction, at 10 µM, stronger effect = higher value
[5] = target: Voltage-gated potassium channel subunit beta-2 (Rattus norvegicus) (UniProt P62483); experiment: KvBeta positive modulators, primary screen, biochemical, NADPH fluorescence (AID 623;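 active means NADPH fluorescence slope more negative than the mean of all samples by about 3 SD, 99.7% confidence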;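 further: fluorescence intensity change per second fitted from 20 to 320 s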); conditions: Recombinant KvBeta, NADPH fluorescence decrease slope, 10 min; at 10 µM; stronger effect = lower value
[6] = target: Alpha-2C adrenergic receptor (Homo sapiens) (UniProt P18825); experiment: modulators of alpha2C/GIRK thallium flux, primary screen, cell-based, HEK293 alpha2C/GIRK1/2 (AID 624;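 active means fluorescence slope after compound addition differing from the mean of all screened samples at 99.7% confidence, in either direction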;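 further: slope of fluorescence ratio to pre-addition baseline per second over 15 to 24 s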); conditions: thallium flux BTC fluorescence, at 10 µM, actives lie on both sides
[7] = inhibitors of larval lipid processing in zebrafish, primary screen, whole organism, PED6 fluorescence, gall bladder and intestine (AID 686;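 active means a full or partial loss of lipid-probe fluorescence in the fish gall bladder, intestine or both, judged by eye; inactive means no fluorescence loss, or compound toxic to the fish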;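 further: larvae 5 to 7 days old with five fish per well; signal comes from phospholipase A2 cleavage of quenched PED6 carried via bile; overnight exposure to compound and PED6 before scoring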); conditions: Zebrafish larvae PED6 lipid processing, fluorescence scoring; screened at 20 µM (by protocol)
How it was run: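 system = live zebrafish larvae aged 5-7 days, whole organism | probe or stimulus = ingested quenched lipid PED6 at 100 nM | doses = 20 µM single dose | timing = overnight exposure | detection = fluorescence microscopy with visual scoring of gall bladder and intestine | read-out = visual per-well fluorescence inhibition score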

[8] = inhibitors of Sendai virus-induced IRF3 signaling, primary screen, TLR/RLR signaling modifier project, cell-based, Sendai virus stimulus, luciferase, 10K MLSCN set (AID 602276); conditions: HEK293 RL24 IRF3 luciferase reporter, at 10 µM, stronger effect = higher value;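 further: firefly luciferase from ISG56 promoter only with Renilla not read in this screen; 0% = Sendai virus plus DMSO and 100% = medium plus DMSO without virus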
[9] = inhibitors of poly I:C-induced TLR3 signaling, primary screen, cell-based, poly I:C stimulus, luciferase, 10K MLSCN set (AID 602277;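 active means inhibition of the reporter signal at or above 50%; inactive means inhibition below 50%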); conditions: HEK293-TLR3 RL24 IRF3 luciferase reporter, at 10 µM, stronger effect = higher value

Sequence of Voltage-gated potassium channel subunit beta-2 (Rattus norvegicus) (P62483 whole entry, looked up): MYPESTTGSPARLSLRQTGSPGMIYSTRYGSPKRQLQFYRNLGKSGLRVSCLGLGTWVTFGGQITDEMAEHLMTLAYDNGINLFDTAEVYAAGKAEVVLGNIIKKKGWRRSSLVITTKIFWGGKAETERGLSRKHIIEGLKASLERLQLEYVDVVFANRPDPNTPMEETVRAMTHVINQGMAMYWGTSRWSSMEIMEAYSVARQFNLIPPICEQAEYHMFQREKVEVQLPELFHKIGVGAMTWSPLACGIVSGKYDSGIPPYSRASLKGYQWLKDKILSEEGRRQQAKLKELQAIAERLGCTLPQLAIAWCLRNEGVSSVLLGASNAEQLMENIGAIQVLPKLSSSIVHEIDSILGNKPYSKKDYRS
Sequence of Alpha-2C adrenergic receptor (Homo sapiens) (P18825 whole entry, looked up): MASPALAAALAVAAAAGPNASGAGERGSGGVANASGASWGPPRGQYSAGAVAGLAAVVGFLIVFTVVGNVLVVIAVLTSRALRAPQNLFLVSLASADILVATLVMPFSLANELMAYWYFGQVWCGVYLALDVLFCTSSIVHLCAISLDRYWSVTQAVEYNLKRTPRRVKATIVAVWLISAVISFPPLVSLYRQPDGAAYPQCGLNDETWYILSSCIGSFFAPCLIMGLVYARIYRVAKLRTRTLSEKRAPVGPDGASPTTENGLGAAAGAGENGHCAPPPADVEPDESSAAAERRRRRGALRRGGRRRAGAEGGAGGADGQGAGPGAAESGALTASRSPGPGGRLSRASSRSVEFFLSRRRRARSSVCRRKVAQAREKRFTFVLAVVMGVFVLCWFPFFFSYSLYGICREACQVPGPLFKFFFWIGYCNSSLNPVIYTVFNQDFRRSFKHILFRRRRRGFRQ

Structure (SMILES) | cell count [1] | inhibition [1] | inhibition of aggregation [2] | nuclei count [2] | inhibition [3] | nuclei count [3] | fluorescence slope [4] | NADPH fluorescence slope [5] | slope [6] | outcome [7] | inhibition [8] | inhibition [9]
O=C(COC(=O)CCOc1ccccc1)Nc1ccc(Cl)cn1 | 723 | 5.7% (inactive) | -12.2% (inactive) | 101% | 35.5% (inactive) | 88.1% | -0.489 (inactive) | -1.8e-05 (inactive) | 0.00492 (inactive) | inactive | 5.25% (inactive) | 8.02% (inactive)
Cc1cc(C(=O)CSc2nnc(-c3ccccc3)n2C)c(C)n1C | 403 | 4.4% (inactive) | 3.6% (inactive) | 88.2% | -5.3% (inactive) | 107% | -0.477 (inactive) | -5.5e-05 (inactive) | 0.00512 (inactive) | inactive | -0.894% (inactive) | 78.4% (active)
O=C(Nc1sccc1C(=O)NCc1ccco1)c1cccnc1 | 343 | 2.1% (inactive) | -22.2% (inactive) | 103% | -92.1% (inactive) | 119% | -0.461 (inactive) | -3.3e-05 (inactive) | 0.00445 (inactive) | inactive | 5.47% (inactive) | -21.6% (inactive)
CC1(C)C(c2cccs2)=[N+]([O-])C2(CCCCC/C2=N\O)N1O (centres undefined) | 423 | 0.5% (inactive) | 5.7% (inactive) | 91.7% | -97.1% (inactive) | 112% | -0.46 (inactive) | -4.9e-05 (inactive) | 0.00609 (inactive) | inactive | 15.7% (inactive) | 15.3% (inactive)
COc1cccc(NC(=O)N2CCCC2C(=O)Nc2ccc3c(c2)OCO3)c1 (centres undefined) | 649 | 5.8% (inactive) | -11.8% (inactive) | 57.5% | -117% (inactive) | 106% | -0.351 (inactive) | -6.1e-05 (inactive) | 0.00477 (inactive) | inactive | 13.7% (inactive) | 18.8% (inactive)
Cn1c(C(=O)OC(C(=O)NC2CCCC2)c2cccnc2)cc2sccc21 (centres undefined) | 495 | 4% (inactive) | 9.5% (inactive) | 100% | -76.7% (inactive) | 102% | -0.437 (inactive) | -5.4e-05 (inactive) | 0.00446 (inactive) | active; weak signal in gallbladder and intestine | 18.1% (inactive) | 15.4% (inactive)
CCCCCc1nnc(NC(=O)Cc2cccs2)s1 | 325 | 3.8% (inactive) | -1.3% (inactive) | 93.5% | -23.7% (inactive) | 95.6% | -0.412 (inactive) | -5.9e-05 (inactive) | 0.00431 (inactive) | inactive | 11.9% (inactive) | 1.2% (inactive)
CNC(=O)CSc1nc2c(c(=O)n(C)c(=O)n2C)n1Cc1ccc(C)cc1 | 346 | 4% (inactive) | 15.9% (inactive) | 80.4% | -12.3% (inactive) | 88.8% | -0.37 (inactive) | -5.6e-05 (inactive) | 0.00619 (inactive) | inactive | 6.2% (inactive) | 24.5% (inactive)
COc1ccccc1-n1c(SCC(=O)NC(C)(C)C)nnc1-c1ccco1 | 662 | -13.1% (inactive) | 6.2% (inactive) | 87.8% | -53% (inactive) | 117% | -0.504 (inactive) | -2.6e-05 (inactive) | 0.0043 (inactive) | inactive | 10.4% (inactive) | 15.6% (inactive)
COCCCn1c(=N)c(C(=O)NCC2CCCO2)cc2c(=O)n3cccc(C)c3nc21 (centres undefined) | 587 | -8.8% (inactive) | -3.1% (inactive) | 78.6% | 28.1% (inactive) | 67.6% | -0.0296 (active) | -1.3e-05 (inactive) | 0.00471 (inactive) | inactive | 11.6% (inactive) | 21% (inactive)
COc1ccc(Cl)cc1NC(=O)CSc1nncn1-c1cccnc1 | 391 | -10.2% (inactive) | 25.6% (inactive) | 58.8% | 60.5% (active) | 93.1% | -0.296 (inactive) | 1.5e-05 (inactive) | 0.00524 (inactive) | inactive | 15.1% (inactive) | 22.7% (inactive)
Cc1ccc(CN2CCN(C(=O)C3CCC3)CC2)cc1 | 361 | 3.3% (inactive) | 23.3% (inactive) | 94.3% | -20.6% (inactive) | 104% | -0.447 (inactive) | -2.3e-05 (inactive) | 0.00503 (inactive) | inactive; toxic | 15.1% (inactive) | 6.88% (inactive)
COc1ccc(NC(=O)CSc2nc(C)cc(C(F)(F)F)n2)cc1 | 648 | -3.3% (inactive) | 8.8% (inactive) | 95.3% | -1% (inactive) | 92.8% | -0.418 (inactive) | -2.1e-05 (inactive) | 0.00507 (inactive) | inactive | 14.9% (inactive) | 18.5% (inactive)
COc1nc(-c2ccc(Cl)cc2)ccc1-c1noc(-c2ccncc2)n1 | 332 | 1.5% (inactive) | -4.2% (inactive) | 97.5% | -31.6% (inactive) | 114% | -0.223 (inactive) | -1.2e-07 (inactive) | 0.00449 (inactive) | inactive | 6.3% (inactive) | -7.25% (inactive)
COCCNC(=S)c1ccc(OC)cc1 | 318 | 4.7% (inactive) | 1.2% (inactive) | 121% | -41.9% (inactive) | 123% | -0.362 (inactive) | -7.4e-05 (inactive) | 0.00489 (inactive) | inactive | 4.72% (inactive) | 4.95% (inactive)
O=C(c1cc2nc(-c3ccco3)cc(C(F)(F)F)n2n1)N1CCN(c2ccccn2)CC1 | 746 | -10.5% (inactive) | 2.8% (inactive) | 101% | 32.7% (inactive) | 107% | -0.357 (inactive) | -6.7e-05 (inactive) | 0.00309 (inactive) | inactive | 10.1% (inactive) | -6.91% (inactive)
Cc1ccc(S(=O)(=O)C(C#N)c2nc3ccccc3nc2OC(C)C)cc1 (centres undefined) | 493 | 0% (inactive) | -10.6% (inactive) | 103% | -79.1% (inactive) | 114% | -0.38 (inactive) | -8.6e-05 (inactive) | 0.00476 (inactive) | inactive | 9.93% (inactive) | 10.6% (inactive)
COc1ccc(-n2ncc3c(NCc4cccs4)ncnc32)cc1 | 424 | 3.9% (inactive) | -20.1% (inactive) | 98.4% | -94.5% (inactive) | 106% | -0.36 (inactive) | -2e-06 (inactive) | 0.00593 (inactive) | inactive | -24.5% (inactive) | -70.4% (inactive)
COc1cc(SC)ccc1C(=O)Nc1ccccc1C#N | 417 | 3.9% (inactive) | -95.3% (inactive) | 2.1% | -147% (inactive) | 111% | -0.449 (inactive) | -1.3e-05 (inactive) | 0.00527 (inactive) | inactive | -42.4% (inactive) | -61.5% (inactive)
O=C(O)CCc1ccc(-c2ccc(F)cc2)n1CCC(=O)O | 422 | 1.8% (inactive) | -12.9% (inactive) | 118% | -140% (inactive) | 120% | -0.427 (inactive) | -5.7e-05 (inactive) | 0.00497 (inactive) | inactive; toxic | 15.3% (inactive) | 19.9% (inactive)
CC1(C)C2CCC1(C)C(OC(=O)CSc1nc(N)cc(=O)[nH]1)C2 (centres undefined) | 473 | 6.5% (inactive) | 4% (inactive) | 103% | -343% (inactive) | 136% | -0.367 (inactive) | -4.6e-05 (inactive) | 0.00448 (inactive) | inactive | 3.84% (inactive) | 8.04% (inactive)
CCOc1ccc(NS(=O)(=O)c2cc(Cl)ccc2OC)cc1 | 279 | -4.2% (inactive) | 19.4% (inactive) | 95.4% | -147% (inactive) | 129% | -0.282 (inactive) | 1.3e-05 (inactive) | 0.00586 (inactive) | inactive | 14.5% (inactive) | 21% (inactive)
COc1ccccc1N(CC(=O)NC1CCCC1)C(=O)c1csnn1 | 723 | -1.7% (inactive) | 10.7% (inactive) | 109% | -49.4% (inactive) | 126% | -0.365 (inactive) | -2.7e-05 (inactive) | 0.00495 (inactive) | inactive | -0.44% (inactive) | 1.68% (inactive)
O=C(O)c1ccc(S(=O)(=O)Cc2ccccc2)cc1 | 422 | 11.4% (inactive) | 3% (inactive) | 88.3% | -81.2% (inactive) | 113% | -0.421 (inactive) | 7.6e-07 (inactive) | 0.00596 (inactive) | inactive | 16.7% (inactive) | 11.3% (inactive)
COc1cccc(N2C(=O)N(c3ccccc3Cl)C3CS(=O)(=O)CC32)c1 (centres undefined) | 366 | -0.4% (inactive) | -6% (inactive) | 118% | -47.6% (inactive) | 122% | -0.336 (inactive) | -1.8e-05 (inactive) | 0.00497 (inactive) | inactive | 15.6% (inactive) | 20% (inactive)
CC(C)Cn1c2c(c(O)c(C(=O)Nc3ncccc3O)c1=O)CCCC2 | 576 | -5.9% (inactive) | 9.6% (inactive) | 99.1% | 26.1% (inactive) | 105% | -0.38 (inactive) | -6.5e-05 (inactive) | 0.00432 (inactive) | inactive | 8.02% (inactive) | 10.1% (inactive)
c1ccc2c(-c3nc(-c4ccncc4)no3)cccc2c1 | 313 | -1.1% (inactive) | -4.5% (inactive) | 88.4% | -210% (inactive) | 118% | -0.442 (inactive) | -3.1e-05 (inactive) | 0.00497 (inactive) | inactive | -14.2% (inactive) | -43.8% (inactive)
